The subject of series [1] is U-373MG ATCC. Kind of series: Cytotoxicity against human U373MG cells assessed as induction of morphological changes at 30 uM up to 24 hrs by phase contrast microscopic analysis. It counts as functional, cell-based.
Series [2] relates to U-373MG ATCC. Kind of series: Cytotoxicity against human U373MG cells assessed as induction of morphological changes at 30 uM after 12 hrs by phase contrast microscopic analysis. It counts as functional, cell-based. The essentials:
(§1)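 U373MG glioma cells exposed to 30 μM for 3 or 12 h; shape and density examined by phase contrast microscopy against untreated cells.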

A further series has as its system A549. Kind of series: Cytotoxicity against human A549 cells assessed as growth inhibition after 24 hrs by MTT assay. Type of series: functional, cell-based. The essentials:
(§2)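 Log-phase cells (1 × 10^4 per well) treated 24 h with 0–30 μM at 37 °C, 5% CO2, in triplicate; MTT added for final 3 h; vehicle 0.15% ethanol; IC50 from three separate days, mean ± SE.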
A general note: Tetrazolium dyes change colour on reduction, which living cells bring about.

Series [3] relates to T98G. Kind of series: Cytotoxicity against human T98G cells assessed as growth inhibition after 24 hrs by MTT assay. It counts as functional, cell-based. In outline:
as §2

The subject of the next series is HCT-116. Kind of series: Cytotoxicity against human HCT116 cells assessed as growth inhibition after 24 hrs by MTT assay. It counts as functional, cell-based. In outline: as §2
Series [4] deals with PANC-1. Description: Cytotoxicity against human PANC1 cells assessed as growth inhibition after 24 hrs by MTT assay. Type of series: functional, cell-based. The essentials:
as §2

For a further series, the system named is K562. Description: Cytotoxicity against human K562 cells assessed as growth inhibition after 24 hrs by MTT assay. It counts as functional, cell-based. The essentials: as §2
Series [5] concerns U-373MG ATCC. Kind of series: Cytotoxicity against human U373MG cells assessed as induction of morphological changes at 30 uM after 3 hrs by phase contrast microscopic analysis. It counts as functional, cell-based. In outline: as §1
Series [6] is described as follows: Binding affinity to DNA (unknown origin) assessed as induction of conformational changes at 300 uM after 2 hrs by CD spectrometric analysis. The essentials:
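DNA at 1000 μg/mL in 50 mM Tris-HCl, pH 7.5, incubated with ligand for 2 h at 37 °C, then CD spectra recorded at 25 °C. Conformational change was judged from the 275 nm band (base stacking) and the 245 nm band (B-conformation).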

The nature of series [7]: Cytotoxicity against human HEK293T cells assessed as cell viability at 60 uM after 24 hrs by MTT assay relative to control. It counts as cell-based, HEK-293T. To be noted: read-out: Activity. The essentials: (§3)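 Vero and HEK-293T normal cells (1 × 10^4 per well) exposed 24 h to 0, 15, 30, 45, 60 μM at 37 °C, 5% CO2, triplicate; MTT added 3 h; viability relative to vehicle control (0.15% ethanol).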

The nature of series [8]: Cytotoxicity against african green monkey Vero cells assessed as cell viability at 60 uM after 24 hrs by MTT assay relative to control. It counts as cell-based. To be noted: chlorocebus sabaeus, read-out: Activity. The essentials:
as §3

For series [9], the system named is PANC-1. Kind of series: Induction of apoptosis in human PANC1 cells assessed as procaspase-8 cleavage at 50 uM after 24 hrs by Western blot analysis. It counts as functional, cell-based. The essentials:
(§4)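 Cells (1.5 × 10^6) treated 24 h at 25 or 50 μM; 50 μg protein per lane on 10% SDS-PAGE, nitrocellulose, 2% TBS-BSA block, primary antibody overnight at 4 °C, HRP secondary, ECL detection; β-actin loading control; untreated controls in parallel.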

Series [10] deals with PANC-1. Description: Induction of apoptosis in human PANC1 cells assessed as procaspase-9 cleavage at 50 uM after 24 hrs by Western blot analysis. It counts as functional, cell-based. In outline: (§5)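 Cells (1.5 × 10^6) exposed 24 h to compound (25 or 50 μM). 50 μg protein per lane resolved on 10% SDS-PAGE and transferred to nitrocellulose. Membrane blocked in 2% TBS-BSA, then probed with primary antibody overnight at 4 °C and HRP secondary. Detection by ECL, with β-actin as loading control. Untreated control run in parallel.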
Background: Immunoblotting shows a protein as a band on a membrane.

Series [11] concerns PANC-1. Kind of series: Induction of apoptosis in human PANC1 cells assessed as procaspase-7 cleavage at 50 uM after 24 hrs by Western blot analysis. It counts as functional, cell-based. In outline: as §4
Series [12] has as its system PANC-1. Kind of series: Induction of apoptosis in human PANC1 cells assessed as PARP cleavage at 50 uM after 24 hrs by Western blot analysis. Type of series: functional, cell-based. The essentials:
as §4

In series [13] the test system is T98G. Kind of series: Induction of apoptosis in human T98G cells assessed as PARP cleavage at 50 uM after 24 hrs by Western blot analysis. Type of series: functional, cell-based. The essentials:
as §5

Series [14] relates to T98G. Kind of series: Induction of apoptosis in human T98G cells assessed as induction of DNA damage at 20 uM after 24 hrs by comet assay relative to untreated control. Type of series: functional. In outline:
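T98G cells (1 × 10^5) treated 24 h with 0 or 20 μM. About 20000 cells embedded in 0.5% low-melting agarose and lysed overnight at 4 °C at pH 10. Alkaline electrophoresis (pH 13) for 30 min at 300 mA at 4 °C, then ethidium bromide staining. Tail length (nucleus centre to tail tip) from ≥20 comets, reported as mean ± SD.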

The nature of series [15]: Binding affinity to DNA (unknown origin) at 100 uM after 2 hrs by UV-Vis absorption spectroscopic analysis. In outline:
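DNA (100 μg/mL; stock 1.0 mg/mL in 50 mM Tris-HCl pH 7.5, 50 mM NaCl) with ligand fixed at 100 μM; incubated at 37 °C, then diluted six-fold; absorbance scanned 220–350 nm at 25 °C, 1 cm quartz cell; 260 nm band monitored.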

Series [16] has as its system T98G. Kind of series: Downregulation of Bcl-xL expression in human T98G cells at 50 uM after 24 hrs by Western blot analysis. Type of series: functional, cell-based. The essentials: as §4
The subject of series [17] is T98G. Description: Induction of apoptosis in human T98G cells assessed as procaspase-9 cleavage at 50 uM after 24 hrs by Western blot analysis. Type of series: functional, cell-based. The essentials: as §5
Series [18] relates to T98G. Description: Induction of apoptosis in human T98G cells assessed as procaspase-7 cleavage at 50 uM after 24 hrs by Western blot analysis. It counts as functional, cell-based. The essentials: as §5
The test system of series [19] is T98G. Description: Induction of apoptosis in human T98G cells assessed as procaspase-8 cleavage at 50 uM after 24 hrs by Western blot analysis. It counts as functional, cell-based. The essentials:
as §5

The test system of series [20] is PANC-1. Description: Downregulation of total Bid expression in human PANC1 cells at 50 uM after 24 hrs by Western blot analysis. Type of series: functional, cell-based. In outline:
as §4

The test system of series [21] is PANC-1. Kind of series: Downregulation of Bcl-xL expression in human PANC1 cells at 50 uM after 24 hrs by Western blot analysis. Type of series: functional, cell-based. The essentials: as §4
Series [22] relates to T98G. Kind of series: Downregulation of total Bid expression in human T98G cells at 50 uM after 24 hrs by Western blot analysis. It counts as functional, cell-based. In outline: as §4
In series [23] the test system is PANC-1. Kind of series: Downregulation of Bcl-xL expression in human PANC1 cells at 25 uM after 24 hrs by Western blot analysis. Type of series: functional, cell-based. In outline: as §4
Series [24] has as its system T98G. Kind of series: Induction of apoptosis in human T98G cells assessed as procaspase-8 cleavage at 25 uM after 24 hrs by Western blot analysis. Type of series: functional, cell-based. The essentials: as §5
In series [25] the test system is T98G. Description: Downregulation of Bcl-xL expression in human T98G cells at 25 uM after 24 hrs by Western blot analysis. It counts as functional, cell-based. In outline:
as §4

Series [26] relates to PANC-1. Kind of series: Induction of apoptosis in human PANC1 cells assessed as procaspase-9 cleavage at 25 uM after 24 hrs by Western blot analysis. Type of series: functional, cell-based. The essentials: as §5
In series [27] the test system is T98G. Description: Induction of apoptosis in human T98G cells assessed as procaspase-7 cleavage at 25 uM after 24 hrs by Western blot analysis. It counts as functional, cell-based. In outline: as §5
Series [28] relates to PANC-1. Description: Induction of apoptosis in human PANC1 cells assessed as PARP cleavage at 25 uM after 24 hrs by Western blot analysis. It counts as functional, cell-based. The essentials:
as §4

Series [29] relates to PANC-1. Kind of series: Induction of apoptosis in human PANC1 cells assessed as procaspase-7 cleavage at 25 uM after 24 hrs by Western blot analysis. It counts as functional, cell-based. In outline:
as §4

Series [30] relates to T98G. Description: Induction of apoptosis in human T98G cells assessed as PARP cleavage at 25 uM after 24 hrs by Western blot analysis. Type of series: functional, cell-based. In outline:
as §5

Series [31] deals with PANC-1. Kind of series: Downregulation of total Bid expression in human PANC1 cells at 25 uM after 24 hrs by Western blot analysis. It counts as functional, cell-based. In outline:
as §4

In series [32] the test system is PANC-1. Kind of series: Induction of apoptosis in human PANC1 cells assessed as procaspase-8 cleavage at 25 uM after 24 hrs by Western blot analysis. It counts as functional, cell-based. The essentials:
as §4

Series [33] deals with T98G. Kind of series: Induction of apoptosis in human T98G cells assessed as procaspase-9 cleavage at 25 uM after 24 hrs by Western blot analysis. Type of series: functional, cell-based. The essentials:
as §5

In series [34] the test system is T98G. Description: Downregulation of total Bid expression in human T98G cells at 25 uM after 24 hrs by Western blot analysis. It counts as functional, cell-based. In outline:
as §4

Active and inactive are the calls of the source. The rule behind the calls is not given here.

For the compound `CC(=O)Oc1ccc2c(c1)[nH]c1c3c(c(C)cc12)O[C@](C)(CCC=C(C)C)C=C3`, the outcome with U-373MG ATCC [1] and in the series on U-373MG ATCC [2] was Active. For the same compound, the “growth inhibition (GI)” value with A549, in the series on T98G [3], in the series with HCT-116, in the series with PANC-1 [4] and with K562 was “Active” in each case. Also, in the series on U-373MG ATCC [5], the outcome was inactive.
Regarding `CC[n+]1c(-c2ccccc2)c2cc(N)ccc2c2ccc(N)cc21`, the result in [6] was Active.
As for `CC(C)=CCCC1(C)C=Cc2c(c(C)cc3c2[nH]c2cc(O)ccc23)O1` (stereo not given) [MAHANINE], the figures for the viability at 24 h, 60 µM in series [7] and in series [8] were over 65% and over 85%, respectively.
For `CC(C)=CCC[C@]1(C)C=Cc2c(c(C)cc3c4ccccc4n(C)c23)O1`, the outcome in the series on PANC-1 [9], in the series with PANC-1 [10], with PANC-1 [11], with PANC-1 [12], in the series with T98G [13] and in the series with T98G [14] was inactive. The outcome with T98G [16], with T98G [17], in the series on T98G [18], in the series with T98G [19], with PANC-1 [20] and in the series with PANC-1 [21] was inactive. Also, the result in the series on T98G [22] was inactive. In addition, the “growth inhibition (GI)” value in the series on A549, in the series on T98G [3], in the series with HCT-116, with PANC-1 [4] and in the series with K562 was “Active” in each case. Further, in [15], the result was Active.
With `COc1ccc2c(c1)[nH]c1c3c(c(C)cc12)O[C@](C)(CCC=C(C)C)C=C3`, the result in the series on U-373MG ATCC [2], in the series on PANC-1 [23], in the series with T98G [24], in the series with T98G [25], in the series with T98G [14] and with PANC-1 [26] was inactive. Also, the outcome in the series on T98G [27], in the series with PANC-1 [28], in the series with PANC-1 [29], in the series with T98G [30], with PANC-1 [31] and in the series on PANC-1 [32] was inactive. Moreover, the result in the series on T98G [33] and in the series with T98G [34] was inactive. Moreover, the “growth inhibition (GI)” value with A549, with T98G [3], with HCT-116, in the series with PANC-1 [4] and in the series on K562 was “Active” each time. Besides, the result in [15] was Active.
